Test results taken from ChEMBL document CHEMBL5029154, “Design, Synthesis, and Biological Evaluation of Organic Nitrite (NO2-) Donors as Potential Anticerebral Ischemia Agents” (J Med Chem, 2021).
Converted amounts (≈) assume the structure as drawn. The source made the active and inactive calls. The rule behind the calls is not given here.

Assays:
[1] = Solubility of compound in water; type: physicochemical
[2] = tested on: Rattus norvegicus; assay: Neuroprotective activity against middle cerebral artery occlusion-induced ischemia-reperfusion injury Sprague-Dawley rat model assessed as decrease in brain infarct volume at 95 to 9500 microg/kg, iv treated immediately reperfusion measured after 24 hrs; type: functional, organism-based; settings: dose 95-9500 µg/kg
Method in brief: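 Male SD rats (12 weeks, 200–220 g; N = 8/group) underwent MCAO under […] (350 mg/kg) using a nylon intraluminal suture for 2 h, then reperfusion. Compound (95, 950 or 9500 μg/kg) was given iv immediately after reperfusion; where used, PTIO 1 mg/kg iv was given 30 min before. At 24 h, blinded scoring covered Longa neurological deficit, TTC infarct area/whole area, and edema from wet/dry brain weight (105 °C, 24 h).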

[3] = tested on: Rattus norvegicus; assay: Neuroprotective activity against middle cerebral artery occlusion-induced ischemia-reperfusion injury Sprague-Dawley rat model assessed as increase in Ki67+ cells in cerebral ischemic penumbra at 95 to 950 microg/kg, iv treated immediately reperfusion measured after 24 hrs by immunofluoresence assay; type: functional, organism-based; settings: dose 95-950 µg/kg
[4] = GSH reactivity assessed as reaction rate measured at 8 equiv of GSH upto 24 hrs by HPLC analysis; type: ADME
[5] = Photostability of the compound under light at 200 uM measured after 24 hrs by HPLC analysis; type: physicochemical
[6] = tested on: Cortical neurone; assay: Neuroprotective activity against in OGD/R-induced Sprague-Dawley rat cortical neuron injury assessed as cell viability pretreated at 1.8 uM for 24 hrs followed by subjected to OGD for 2 hrs measured after 24 hrs under normoxic condition; type: functional, tissue-based
Method in brief: (§1)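 Cortical neurons were isolated from SD rat cortex by enzymatic digestion, plated on poly-lysine in 10% FBS DMEM, and pretreated 24 h at 1.8 μM in basal medium with 2% B27. OGD was run in glucose/FBS-free DMEM under 1% O₂, followed by 24 h reoxygenation in 10% FBS DMEM. Viability was read by MTT; apoptosis was also assessed. Three independent experiments.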

[7] = GSH reactivity assessed as reaction rate measured at 4 equiv of GSH upto 24 hrs by HPLC analysis; type: ADME
[8] = Stability of the compound in pH 7.4 saline assessed as half life at 200 uM measured after 24 hrs by HPLC analysis; type: physicochemical; settings: saline pH 7.4, pH 7.4
[9] = tested on: Rattus norvegicus; assay: Neuroprotective activity against middle cerebral artery occlusion-induced ischemia-reperfusion injury Sprague-Dawley rat model assessed as decrease in cerebral infarct volume at 95 to 9500 microg/kg, iv pretreated for 2 hrs followed by reperfusion measured after 24 hrs; type: functional, organism-based; settings: dose 95-9500 µg/kg
Method in brief: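 Male SD rats (N = 8/group) were dosed iv at 95, 950 or 9500 μg/kg 2 h before 2 h MCAO (nylon suture, chloral hydrate anesthesia), then reperfused. Where used, PTIO 1 mg/kg iv was given 30 min before compound. At 24 h, blinded assessment covered Longa deficit score, TTC-stained 2 mm sections (infarct area/whole area), and edema by wet/dry weight.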

[10] = tested on: HUVEC; assay: Angiogenesis activity in HUVEC cells assessed as increase in tube formation at 1.8 uM measured after 8 hrs in presence of NS2028 by inverted microscopy; type: functional, cell-based; settings: Homo sapiens
Method in brief: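 Early-passage HUVECs (passages 2–6), grown in DMEM with 10% FBS, glutamine, pyruvate and antibiotics, were seeded at 8 × 10⁴ cells/well on Matrigel. They were exposed to vehicle or compound for 8 h at 37 °C, 5% CO₂. Tubes were counted under an inverted microscope.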

[11] = Neuroprotective activity against in OGD/R-induced rat primary cortical neuron apoptosis assessed as viable cells pretreated at 1.8 uM for 24 hrs followed by subjected to OGD for 2 hrs measured after 24 hrs under normoxic condition by PI/FITC-H staining based flow cytometry (reference value: 31.55%); type: functional; settings: Cortical neurone, read-out: Activity; method in brief: as §1

With `O=C(/C(=C/c1ccccc1)C[N+](=O)[O-])c1ccccc1` the solubility [1] was 33.2 µg/mL (≈ 124 µM), the Activity [2] was “Active” and the Activity [3] was “Active”. For the same compound, the Activity [4] was 0.0363 h⁻¹, the Stability [5] was “Stable” and the Activity [6] was “Active”. The Activity [7] was 0.0299 h⁻¹, the half-life at 200 µM [8] was 38.5 h and the Activity [9] was “Active”. The Activity [10] was “inactive” and the viability at 1.8 µM [11] was 69.8%.
